We go through one compound from PMC3923374 (Analytical biochemistry, 2013).

By Ki is commonly meant the dissociation constant of the complex between target and ligand, obtained from inhibition or displacement.

The target in one assay is sigma-1 receptor (Cavia porcellus, UniProt Q60492). Put plainly: radioligand competition with [3H]. Type of assay: binding. To be noted: read-out: Ki for sigma-1 receptors. On the technique in general: Displacement assays read how much labelled ligand stays bound in the presence of the test substance.
The target in a further assay is T1, sigma-2 receptor (Rattus norvegicus, UniProt Q5U3Y7).
T1 sequence (Q5U3Y7 1-176): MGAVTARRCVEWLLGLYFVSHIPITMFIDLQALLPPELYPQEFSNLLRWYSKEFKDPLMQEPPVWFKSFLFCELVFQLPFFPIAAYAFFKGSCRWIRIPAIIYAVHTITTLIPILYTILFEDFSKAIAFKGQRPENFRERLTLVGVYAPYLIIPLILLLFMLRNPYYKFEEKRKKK
Put plainly: radioligand competition with [3H]RHM-1 in rat liver membranes. Particulars: read-out: Ki for sigma-2 receptors. Type of assay: binding. The method, boiled down: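 Rat liver membrane homogenate (~300 μg protein) in 50 mM Tris-HCl, pH 8.0, incubated 60 min at 25°C with 1 nM [³H]RHM-1 (80 Ci/mmol) and test compound at 0.1 nM–10 μM. Stopped with cold 10 mM Tris-HCl/150 mM NaCl, pH 7.4, filtered onto glass-fiber filters presoaked 1 h in 50 mM Tris-HCl, washed three times ice-cold, scintillation counted. Nonspecific binding: 10 μM haloperidol.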

Chain of sigma-1 receptor (Q60492 whole entry): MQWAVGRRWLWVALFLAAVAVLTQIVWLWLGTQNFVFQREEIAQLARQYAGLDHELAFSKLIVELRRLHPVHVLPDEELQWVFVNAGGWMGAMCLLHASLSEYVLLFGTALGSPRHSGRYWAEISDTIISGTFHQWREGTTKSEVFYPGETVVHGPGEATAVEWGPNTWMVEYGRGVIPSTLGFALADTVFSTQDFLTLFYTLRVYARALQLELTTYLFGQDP

Turning to `O[C@@H](CN1[C@@H]2CC[C@H]1CC(c1ccccc1)C2)c1cccc(Br)c1` (some centres unmarked) [RHM-138], the figures for the Ki at sigma-1 receptor and on sigma-2 receptor were 544 nM and 12.3 nM, respectively.
